Assay results as given in ChEMBL document CHEMBL1128590, “erbB-2 oncogene inhibition by geldanamycin derivatives: synthesis, mechanism of action, and structure-activity relationships” (J Med Chem, 1995).
Activity calls are given as the source filed them. The rule behind the calls is not given here.

Columns and labels:
Mus musculus [1] = test: In vivo inhibition of p185 phosphotyrosine in nu/nu nude mice bearing Fisher rat embryo cells transfected with human erbB-2; assay type: functional; design: concentration or dose not given beside the values
SK-BR-3 = test: In vitro inhibition of p185 erbB-2 oncoprotein in human breast cancer SK-BR-3 cells; assay type: functional, cell-based
How it was run: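 Cellular assay with read-out as depletion of p185 erbB-2 protein after drug treatment of the cells. This depletion tracks inhibition of p185 autophosphorylation.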

Mus musculus [2] = test: In vivo inhibition of p185 phosphotyrosine in nu/nu nude mice bearing Fisher rat embryo cells transfected with human erbB-2 (inactive); assay type: functional, organism-based

IC50 (SK-BR-3) | Compound | Inhibition (Mus musculus [1]) | inhibition (Mus musculus [2])
600 nM | COc1ccccc1C(=O)CN1C(=O)/C(C)=C/C=C\[C@H](OC)[C@@H](OC(N)=O)/C(C)=C/[C@H](C)[C@@H](O)[C@@H](OC)C[C@H](C)CC2=C(N)C(=O)C=C1C2=O | 50% | –
1200 nM | COc1ccc(C(=O)CN2C(=O)/C(C)=C/C=C\[C@H](OC)[C@@H](OC(N)=O)/C(C)=C/[C@H](C)[C@@H](O)[C@@H](OC)C[C@H](C)CC3=C(N)C(=O)C=C2C3=O)cc1 | – | –
– | CO[C@H]1/C=C\C=C(/C)C(=O)NC2=CC(=O)C(N3CCC3)=C(C[C@@H](C)C[C@H](OC)[C@H](O)[C@@H](C)/C=C(\C)[C@@H]1OC(N)=O)C2=O | 61% | –
– | COC1=C2C[C@@H](C)C[C@H](OC)[C@H](O)[C@@H](C)/C=C(\C)[C@H](OC(N)=O)[C@@H](OC)/C=C\C=C(/C)C(=O)NC(=CC1=O)C2=O | – | inactive
170 nM | CO[C@H]1/C=C\C=C(/C)C(=O)NC2=CC(=O)C(N3CCC3)=C(C[C@@H](C)C[C@H](OC)[C@@H](F)[C@@H](C)/C=C(\C)[C@@H]1OC(N)=O)C2=O | – | inactive
1000 nM | CO[C@H]1/C=C\C=C(/C)C(=O)NC2=CC(=O)C(N3CCC3)=C(C[C@@H](C)C[C@H](OC)[C@H](O)[C@@H](C)/C=C(\C)[C@@H]1OC(=O)C(=O)O)C2=O | – | –
> 3700 nM | CO[C@H]1/C=C\C=C(/C)C(=O)NC2=CC(=O)C(NC3CCC3)=C(C[C@@H](C)C[C@H](OC)[C@H](O)[C@@H](C)/C=C(\C)C1=O)C2=O | – | –
270 nM | CO[C@H]1C[C@H](C)CC2=C(NC(C)C)C(=O)C=C(NC(=O)/C(C)=C/C=C\[C@H](OC)[C@@H](OC(N)=O)/C(C)=C/[C@H](C)/C1=N/O)C2=O | – | –
230 nM | CO[C@H]1/C=C\C=C(/C)C(=O)N(CC(=O)c2ccc(N=[N+]=[N-])cc2)C2=CC(=O)C(N)=C(C[C@@H](C)C[C@H](OC)[C@H](O)[C@@H](C)/C=C(\C)[C@@H]1OC(N)=O)C2=O | – | –
90 nM | CO[C@H]1/C=C\C=C(/C)C(=O)N(CC(=O)c2ccc([N+](=O)[O-])cc2)C2=CC(=O)C(N)=C(C[C@@H](C)C[C@H](OC)[C@H](O)[C@@H](C)/C=C(\C)[C@@H]1OC(N)=O)C2=O | – | –
260 nM | C=CCNC1=C2C[C@@H](C)C[C@H](OC)[C@@H](F)[C@@H](C)/C=C(\C)[C@H](OC(N)=O)[C@@H](OC)/C=C\C=C(/C)C(=O)NC(=CC1=O)C2=O | 50% | –
800 nM | C=CCNC1=C2C[C@@H](C)C[C@H](OC)[C@H](OC(=O)NS(=O)(=O)N3CCC3)[C@@H](C)/C=C(\C)[C@H](OC(N)=O)[C@@H](OC)/C=C\C=C(/C)C(=O)NC(=CC1=O)C2=O | – | –
– | C=CCNC1=C2C[C@@H](C)C[C@H](OC)[C@H](O)[C@@H](C)/C=C(\C)[C@H](OC(N)=O)[C@@H](OC)/C=C\C=C(/C)C(=O)NC(=CC1=O)C2=O [TANESPIMYCIN] | 56% | –
1200 nM | C=CCNC1=C2C[C@@H](C)C[C@H](OC)[C@@H](F)[C@@H](C)/C=C(\C)[C@H](OC(N)=O)[C@@H](OC)CC/C=C(\C)C(=O)NC(=CC1=O)C2=O | – | inactive
> 3300 nM | C=CCNC1=C2C[C@@H](C)C[C@H](OC)[C@H](O)[C@@H](C)/C=C(\C)[C@H](OC(=O)CN)[C@@H](OC)/C=C\C=C(/C)C(=O)NC(=CC1=O)C2=O | – | –
200 nM | COc1ccccc1C(=O)CN1C(=O)/C(C)=C/CC[C@H](OC)[C@@H](OC(N)=O)/C(C)=C/[C@H](C)[C@@H](O)[C@@H](OC)C[C@H](C)CC2=C(N)C(=O)C=C1C2=O | – | –
1700 nM | CO[C@H]1/C=C\C=C(/C)C(=O)NC2=CC(=O)C(N3CCC3)=C(C[C@@H](C)C[C@H](OC)[C@H](O)[C@@H](C)/C=C(\C)[C@@H]1/N=C(/N)S)C2=O | – | –
50 nM | CO[C@H]1/C=C\C=C(/C)C(=O)NC2=CC(=O)C(N3CCC3)=C(C[C@@H](C)C[C@H](OC)[C@H](OC(N)=O)[C@@H](C)/C=C(\C)[C@@H]1OC(N)=O)C2=O | – | inactive
– | CNC1=C2C[C@@H](C)C[C@H](OC)[C@H](O)[C@@H](C)/C=C(\C)[C@H](OC(N)=O)[C@@H](OC)/C=C\C=C(/C)C(=O)NC(=CC1=O)C2=O | 18% | –
1900 nM | CO[C@H]1/C=C\C=C(/C)C(=O)N(CC(=O)c2ccc(N=[N+]=[N-])cc2)C2=CC(=O)C(N3CCC3)=C(C[C@@H](C)C[C@H](OC)[C@H](O)[C@@H](C)/C=C(\C)[C@@H]1OC(N)=O)C2=O | – | –
> 3300 nM | C=CCNC1=C2C[C@@H](C)C[C@H](OC)[C@H](O)[C@@H](C)/C=C(\C)[C@H](OC(=O)NCC)[C@@H](OC)/C=C\C=C(/C)C(=O)NC(=CC1=O)C2=O | – | –
> 2500 nM | C=CCNC1=C2C[C@@H](C)C[C@H](OC)[C@H](OC(=O)NS(=O)(=O)N3CN(C)C3)[C@@H](C)/C=C(\C)[C@H](OC(N)=O)[C@@H](OC)/C=C\C=C(/C)C(=O)NC(=CC1=O)C2=O | – | –
40 nM | CO[C@H]1C[C@H](C)CC2=C(N3CCC3)C(=O)C=C(NC(=O)/C(C)=C/CC[C@H](OC)[C@@H](OC(N)=O)/C(C)=C/[C@H](C)[C@@H]1F)C2=O | – | inactive

IC50 (SK-BR-3) | Compound | Inhibition (Mus musculus [1]) | inhibition (Mus musculus [2])
1000 nM | C=CCN[C@H]1[C@@H](OC)C[C@H](C)CC2=C(NC)C(=O)C=C(NC(=O)/C(C)=C/C=C\[C@H](OC)[C@@H](OC(N)=O)/C(C)=C/[C@@H]1C)C2=O | – | –
> 3900 nM | CO[C@H]1/C=C\C=C(/C)C(=O)NC2=CC(=O)C(N)=C(C[C@@H](C)C[C@H](OC)[C@H](O)[C@@H](C)/C=C(\C)[C@@H]1O)C2=O | – | –
37 nM | CO[C@H]1C[C@H](C)CC2=C(N)C(=O)C=C(NC(=O)/C(C)=C/CC[C@H](OC)[C@@H](OC(N)=O)/C(C)=C/[C@H](C)[C@H]1O)C2=O | 45% | –
850 nM | CNC1=C2C[C@@H](C)C[C@H](OC)[C@H](NCc3ccccc3)[C@@H](C)/C=C(\C)[C@H](OC(N)=O)[C@@H](OC)/C=C\C=C(/C)C(=O)NC(=CC1=O)C2=O | – | –
34 nM | CNC1=C2C[C@@H](C)C[C@H](OC)C(=O)[C@@H](C)/C=C(\C)[C@H](OC(N)=O)[C@@H](OC)/C=C\C=C(/C)C(=O)NC(=CC1=O)C2=O | – | inactive
1070 nM | C=CCNC1=C2C[C@@H](C)C[C@H](OC)[C@H](OC(=O)NS(=O)(=O)NC(C)C)[C@@H](C)/C=C(\C)[C@H](OC(N)=O)[C@@H](OC)/C=C\C=C(/C)C(=O)NC(=CC1=O)C2=O | – | –
190 nM | CO[C@H]1/C=C\C=C(/C)C(=O)NC2=CC(=O)C(N3CCC3)=C(C[C@@H](C)C[C@H](OC)[C@H](OC(=O)NS(=O)(=O)N3CCN(C)CC3)[C@@H](C)/C=C(\C)[C@@H]1OC(N)=O)C2=O | – | inactive
830 nM | CO[C@H]1/C=C\C=C(/C)C(=O)N(CC(C)=O)C2=CC(=O)C(N)=C(C[C@@H](C)C[C@H](OC)[C@H](O)[C@@H](C)/C=C(\C)[C@@H]1OC(N)=O)C2=O | – | –
> 3200 nM | COC(=O)/C(C)=C\C=C\[C@H](OC)[C@@H](OC(N)=O)/C(C)=C/[C@H](C)[C@@H](O)[C@H](C[C@H](C)CC1=C(N2CCC2)C(O)=CC(=N)C1=O)OC | – | –
140 nM | CO[C@H]1/C=C\C=C(/C)C(=O)NC2=CC(=O)C(N3CCC3)=C(C[C@@H](C)C[C@H](OC)[C@H](OC(=O)NS(=O)(=O)NC(C)C)[C@@H](C)/C=C(\C)[C@@H]1OC(N)=O)C2=O | – | inactive
300 nM | CO[C@H]1/C=C\C=C(/C)C(=O)N(CC(=O)c2ccccc2)C2=CC(=O)C(N)=C(C[C@@H](C)C[C@H](OC)[C@H](O)[C@@H](C)/C=C(\C)[C@@H]1OC(N)=O)C2=O | – | –
2600 nM | CO[C@H]1/C=C\C=C(/C)C(=O)NC2=CC(=O)C(N3CCC3)=C(C[C@@H](C)C[C@H](OC)[C@H](O)[C@@H](C)/C=C(\C)[C@@H]1NC(N)=O)C2=O | – | –
1100 nM | CO[C@H]1C[C@H](C)CC2=C(N3CCC3)C(=O)C=C(NC(=O)/C(C)=C/C=C\[C@H](OC)[C@@H](OC(N)=O)/C(C)=C/[C@H](C)/C1=N/O)C2=O | – | inactive
80 nM | CO[C@H]1/C=C\C=C(/C)C(=O)N(CC(=O)c2ccc(Cl)c(Cl)c2)C2=CC(=O)C(N)=C(C[C@@H](C)C[C@H](OC)[C@H](O)[C@@H](C)/C=C(\C)[C@@H]1OC(N)=O)C2=O | – | inactive
70 nM | CO[C@H]1/C=C\C=C(/C)C(=O)N(CC(=O)c2cccc3ccccc23)C2=CC(=O)C(N)=C(C[C@@H](C)C[C@H](OC)[C@H](O)[C@@H](C)/C=C(\C)[C@@H]1OC(N)=O)C2=O | – | inactive
1290 nM | CO[C@H]1/C=C\C=C(/C)C(=O)NC2=CC(=O)C(N3CCC3)=C(C[C@@H](C)C[C@H](OC)[C@H](O)[C@@H](C)/C=C(\C)[C@@H]1O)C2=O | – | –
500 nM | CO[C@H]1/C=C\C=C(/C)C(=O)NC2=CC(=O)C(NC3CC3)=C(C[C@@H](C)C[C@H](OC)[C@@H](F)[C@@H](C)/C=C(\C)[C@@H]1OC(N)=O)C2=O | – | –
140 nM | CO[C@H]1/C=C\C=C(/C)C(=O)N(CC(=O)c2ccc(N=[N+]=[N-])c(I)c2)C2=CC(=O)C(N)=C(C[C@@H](C)C[C@H](OC)[C@H](O)[C@@H](C)/C=C(\C)[C@@H]1OC(N)=O)C2=O | – | –
220 nM | C=CCNC1=C2C[C@@H](C)C[C@H](OC)C(=O)[C@@H](C)/C=C(\C)[C@H](OC(N)=O)[C@@H](OC)/C=C\C=C(/C)C(=O)NC(=CC1=O)C2=O | – | –
200 nM | CO[C@H]1/C=C\C=C(/C)C(=O)N(CC(=O)c2ccc3ccccc3c2)C2=CC(=O)C(N)=C(C[C@@H](C)C[C@H](OC)[C@H](O)[C@@H](C)/C=C(\C)[C@@H]1OC(N)=O)C2=O | – | inactive
34 nM | CO[C@H]1C[C@H](C)CC2=C(N3CCC3)C(=O)C=C(NC(=O)/C(C)=C/C=C\[C@H](OC)[C@@H](OC(N)=O)/C(C)=C/[C@H](C)C1=O)C2=O | – | inactive
– | CO[C@H]1/C=C\C=C(/C)C(=O)NC2=CC(=O)C(NC(C)C)=C(C[C@@H](C)C[C@H](OC)[C@H](O)[C@@H](C)/C=C(\C)[C@@H]1OC(N)=O)C2=O | 87% | –
> 3100 nM | CO[C@H]1/C=C\C=C(/C)C(=O)N(Cc2ccccn2)C2=CC(=O)C(N)=C(C[C@@H](C)C[C@H](OC)[C@H](O)[C@@H](C)/C=C(\C)[C@@H]1OC(N)=O)C2=O | – | –
